Here are results for one compound from ChEMBL document CHEMBL3627626, “6-Substituted Pyrrolo[2,3-d]pyrimidine Thienoyl Regioisomers as Targeted Antifolates for Folate Receptor α and the Proton-Coupled Folate Transporter in Human Tumors” (J Med Chem, 2015).

One data set deals with SK-OV-3. In words: Antitumor activity against human SKOV3 cells expressing RFC/PCFT/FRalpha xenografted in folate-deficient diet fed NCR SCID mouse assessed as delay in tumor growth at 16 mg/kg, iv administered every 4 days on day 3, 7, 11 measured twice per week. The class given is functional, organism-based. In outline: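 Ten-week-old female NCR SCID mice, fed a folate-deficient or standard folate-replete diet, were implanted subcutaneously and bilaterally with SKOV3 tumour fragments. Randomised at 5 mice/group. Dosed intravenously, 0.2 mL per injection, in 5% ethanol/1% Tween-80/0.5% NaHCO3 in water at pH 6.5, on days 3, 7 and 11. Tumours measured twice weekly and mice weighed daily. T/C taken on day 21; growth delay and log cell kill also reported.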

Data set [1] concerns R2. In words: Cytotoxicity against Chinese hamster R2 cells transfected with empty PCDNA3 assessed as cell growth inhibition after 96 hrs by CellTiter-Blue assay. It is filed as cell-based, Cricetulus griseus.
The target of data set [2] is Folate receptor beta (Homo sapiens) (UniProt P14207). Briefly: Displacement of [3H]-folic acid from human FRbeta expressed in Chinese hamster D4 cells after 15 mins relative to folic acid. It is filed as cell-based. In outline:
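Competitive binding to surface folate receptor on RT16 (FRα) or D4 (FRβ) CHO cells. Cells were acid-washed (pH 3.5) to strip bound folate, then incubated in HEPES-buffered saline pH 7.4 with 50 nM [3H]folic acid plus unlabeled ligand (0–1000 nM) for 15 min at 0 °C. Bound label was normalised to protein. Affinity is the inverse molar ratio for 50% displacement, with folic acid set to 1. Mean of 4–10 experiments ±SE.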

Data set [3] has as its system R2. In words: Cellular uptake in PCFT-null Chinese hamster R2 cells at 0.5 uM at 37 degC at pH 5.5 measured over 2 mins. The settings on record: r2, pH 5.5, 2 min. It is filed as ADME, cell-based, Cricetulus griseus. In outline: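 R2/PCFT4 or PCFT-null R2 CHO cells were grown in suspension from spinner flasks. Uptake of 0.5 μM [3H]drug measured over 2 min at 37 °C in MES-buffered saline pH 5.5, with or without 10 μM unlabeled competitor. Uptake was quenched with ice-cold DPBS and cells solubilised in NaOH. Results are pmol/mg protein, mean ±SEM of three experiments.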

Data set [4] deals with T1, Proton-coupled folate transporter (Homo sapiens) (UniProt Q96NT5).
T1 sequence (whole entry): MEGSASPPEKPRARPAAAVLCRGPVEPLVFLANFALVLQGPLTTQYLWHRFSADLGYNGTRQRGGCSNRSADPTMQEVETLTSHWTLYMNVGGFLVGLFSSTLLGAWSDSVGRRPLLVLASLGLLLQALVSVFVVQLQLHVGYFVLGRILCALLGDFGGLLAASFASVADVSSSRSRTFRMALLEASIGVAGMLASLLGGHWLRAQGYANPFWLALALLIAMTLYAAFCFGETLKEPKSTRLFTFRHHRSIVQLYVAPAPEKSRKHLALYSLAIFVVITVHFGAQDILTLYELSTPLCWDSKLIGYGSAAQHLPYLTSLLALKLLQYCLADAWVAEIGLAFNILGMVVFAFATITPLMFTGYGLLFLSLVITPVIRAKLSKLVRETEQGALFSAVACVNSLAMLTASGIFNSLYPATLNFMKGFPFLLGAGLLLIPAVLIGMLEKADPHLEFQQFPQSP
Briefly: Binding affinity to human PCFT expressed in Chinese hamster R2/PCFT4 cells assessed as increase in intracellular drug transport at 0.5 uM at 37 degC at pH 5.5 measured over 5 mins in presence of AGF94. It is filed as cell-based.

In data set [5] the target is T1, Proton-coupled folate transporter (Homo sapiens). In words: Binding affinity to human PCFT expressed in Chinese hamster R2/PCFT4 cells assessed as intracellular drug transport rate at 37 degC at pH 6.8 measured over 2 mins by Lineweaver-Burk plot analysis. The class given is cell-based. In outline: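 R2/PCFT4 CHO cells were grown as monolayers, transferred to spinner flasks, and used as suspensions (5–10 × 10⁷ cells). Uptake was quenched with ice-cold DPBS and cells were NaOH-solubilized. Results are pmol/mg protein; Kt and Vmax come from Lineweaver–Burke plots.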

The target in data set [6] is T2, Trifunctional purine biosynthetic protein adenosine-3 (Homo sapiens) (UniProt P22102).
T2 sequence (whole entry): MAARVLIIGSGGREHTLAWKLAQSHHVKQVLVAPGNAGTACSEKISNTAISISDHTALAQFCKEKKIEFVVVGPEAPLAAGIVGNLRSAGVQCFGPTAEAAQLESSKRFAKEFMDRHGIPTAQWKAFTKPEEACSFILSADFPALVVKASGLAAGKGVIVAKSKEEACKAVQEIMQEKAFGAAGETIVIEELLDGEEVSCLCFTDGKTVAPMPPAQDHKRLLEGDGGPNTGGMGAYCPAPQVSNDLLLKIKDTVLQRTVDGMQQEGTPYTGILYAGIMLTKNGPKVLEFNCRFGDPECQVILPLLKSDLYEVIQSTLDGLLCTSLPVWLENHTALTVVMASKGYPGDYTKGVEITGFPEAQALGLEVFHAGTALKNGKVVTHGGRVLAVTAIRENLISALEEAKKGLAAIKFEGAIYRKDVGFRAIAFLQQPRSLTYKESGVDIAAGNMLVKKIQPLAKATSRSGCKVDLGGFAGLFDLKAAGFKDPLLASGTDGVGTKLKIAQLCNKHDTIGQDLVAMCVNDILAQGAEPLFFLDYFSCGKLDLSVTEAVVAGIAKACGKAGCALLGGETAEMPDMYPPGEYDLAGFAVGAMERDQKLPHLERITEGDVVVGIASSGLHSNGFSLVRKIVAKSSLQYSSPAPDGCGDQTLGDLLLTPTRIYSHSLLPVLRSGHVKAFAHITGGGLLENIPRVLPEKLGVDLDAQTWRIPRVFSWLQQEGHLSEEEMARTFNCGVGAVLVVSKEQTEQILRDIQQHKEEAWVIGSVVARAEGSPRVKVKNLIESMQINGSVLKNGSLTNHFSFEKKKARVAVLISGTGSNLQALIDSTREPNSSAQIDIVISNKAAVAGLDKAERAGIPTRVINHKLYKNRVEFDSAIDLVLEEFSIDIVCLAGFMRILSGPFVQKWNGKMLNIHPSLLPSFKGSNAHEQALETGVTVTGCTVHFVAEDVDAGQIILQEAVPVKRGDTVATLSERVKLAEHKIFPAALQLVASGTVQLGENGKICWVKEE
In words: Inhibition of GARFTase in human KB cells expressing FRalpha/PCFT/RFC assessed as cell growth inhibition after 96 hrs by CellTiter-Blue assay in presence of adenosine. It is filed as cell-based.

Data set [7] concerns the target T3, Trifunctional purine biosynthetic protein adenosine-3 (Homo sapiens, UniProt P22102).
T3 sequence (P22102 whole entry): T2 sequence (whole entry)
In words: Inhibition of GARFTase in human KB cells expressing FRalpha/PCFT/RFC assessed as incorporation of [14C(U)]-glycine into [14C]-formyl GAR preincubated for 1 hr followed by azaserine, L-glutamine, 14C(U)]-glycine addition measured after 16 hrs. It is filed as cell-based. In outline: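 In situ assay in KB cells. Cells were exposed to a range of drug concentrations with [14C]glycine for 16 h under proliferation-assay conditions, with azaserine present. Radiolabelled metabolites were extracted and separated on anion exchange columns, and [14C]formyl GAR quantified. Mean ±SE of three experiments.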

The target of data set [8] is T3, Trifunctional purine biosynthetic protein adenosine-3. In words: Inhibition of human recombinant His-tagged GARFTase assessed as formation of 5,8-dideazafolate from 10-formyl-5,80-dideazafolic acid measured every 15 secs over 20 mins by spectrophotometric analysis.

Activity calls are given as the source filed them. No cut-off for these calls is given here. A value given as a limit tells only on which side of the number the result lay.

Folate receptor beta (Homo sapiens), sequence (P14207 17-230 limits assumed): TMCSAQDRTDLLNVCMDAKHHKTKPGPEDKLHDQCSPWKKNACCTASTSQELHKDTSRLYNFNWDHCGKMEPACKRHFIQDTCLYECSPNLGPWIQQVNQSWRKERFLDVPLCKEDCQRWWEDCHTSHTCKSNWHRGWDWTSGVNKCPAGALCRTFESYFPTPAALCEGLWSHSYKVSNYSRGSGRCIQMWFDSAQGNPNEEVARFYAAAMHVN

As for `Nc1nc2[nH]c(CCCc3cc(C(=O)N[C@@H](CCC(=O)O)C(=O)O)cs3)cc2c(=O)[nH]1`, the result with SK-OV-3 was Active. In addition, the results for the IC50 (with R2 [1]; in data set [7]) were more than 1000 nM and 2.6 nM, respectively. Moreover, the Activity in data set [2] came to 35%. In addition, the Drug uptake result with R2 [3] is given as “Not Active”. Moreover, in data set [4], the result was inactive. In addition, the K in data set [5] was 0.17 µM. Besides, in data set [6], the inhibition result was “inactive”. Further, in data set [8], the Ki was determined as 9.1 nM.
